The list is not random: actives were taken first. Their share in the collection is about 3.1%.
CSC inhib: blocks cancer stem cells. cancer stem cell-like cells viability, luminescence. inhibition, % at 7.5 µM. 1.1% of 300,000 active; in the data active means inhibition above about 75%; inconclusive means no clear call, values can overlap the other calls; tested in HMLE shEcad cells
H9c2 TAG inh: triacylglycerol accumulation inhibition | AID 651582 | H9c2 cells, Nile Red lipid (TAG) fluorescence; cells loaded with 200 µM oleic acid | inhibition, % at 12.5 µM | 0.66% of 230,000 active;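 active means pattern-corrected inhibition of lipid staining of at least 50% with the nuclear-stain viability signal not falling by more than 50%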
Calb FLC: affects C. albicans growth with fluconazole | 0.57% of 300,000 active | C. albicans CaCi-2 (fluconazole-resistant clinical isolate) + fluconazole, Alamar Blue growth, 48 h | growth inhibition, % (concentration not given with the values);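 active means growth inhibition above about 58% in most replicates, limit read from the data, passing the limit was not always enough; inconclusive means exactly half the replicates above a set limit; inactive means most replicates below a set limit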;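 further: all wells also contain fluconazole at 8 µg/ml as a sub-toxic cotreatment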
T cruzi repl: blocks replication of Trypanosoma cruzi. T. cruzi beta-gal in NIH3T3, luminescence, 90 h. AID 1885. 1.4% of 300,000 active. inhibition, % (test concentration not listed);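 active means mean inhibition across valid replicates above about 55%, limit read from the data; inconclusive means mean below that limit but half or more replicates reach it; inactive means mean below it, under half of replicates reach it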;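 further: signal also drops with host cell toxicity which is not excluded here; higher percent means less beta-gal luminescence so fewer parasites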
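System – NIH/3T3 host cells with β-galactosidase reporter T. cruzi · Doses – single 50 nL compound addition per well in DMSO · Reagent – 5000 T. cruzi trypomastigotes/well · Medium – Low-serum DMEM with 2% FBS · Timing – ≥90 h infection period, 3 h prior cell attachment · Evaluation – parasite load inhibition, % · Technique – GalScreen luminescence, 60 min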
Beta apoptosis: beta cell apoptosis inhibition; protection from apoptosis, % (test concentration not listed); AID 435005; INS-1E cytokine-induced death, ATP luminescence, 48 h; percent of positive-control rescue, neutral wells zero; 0.8% of 300,000 active;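 active means Every replicate reaches about 75%, or at least half do and their mean reaches it too, limit read from the data; inconclusive means At least half of replicates reach the limit but their mean does not; inactive means Under half of replicates reach the limit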;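 further: higher means more ATP so stronger rescue from cytokine killing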
A1 inh: inhibitors of the anti-apoptotic protein A1, read as caspase activation | MEF A1-2A-BIM cells, Caspase-Glo 3/7 luminescence, 3 h; percent of clofoctol response, vehicle zero | caspase activation, % (test concentration not listed) | 0.066% of 330,000 active;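 active means over half of replicate activation scores above 10%, or exactly half above 10 with the replicate mean above 10; inconclusive means replicate mean below 10 yet half the replicates above 10; inactive means over half of replicates below 10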
Hits are given with their value; . = inactive; ? = inconclusive; / = not tested or not shown.

SMILES	CSC inhib	H9c2 TAG inh	Calb FLC	T cruzi repl	Beta apoptosis	A1 inh
Cc1ccc(C(=O)N/C(=C\c2ccc(-c3cc(Cl)ccc3Cl)o2)C(=O)NCc2cccnc2)cc1	.	.	.	.	.	.
COc1ccccc1NS(=O)(=O)c1cccc(NC(=O)Nc2ccccc2)c1	.	/	.	.	.	.
O=C(Nc1nccs1)c1ccc(COc2ccccc2Cl)o1	81	.	.	.	.	.
O=C(NCc1cccnc1)/C(=C\c1ccc(-c2cccc(Cl)c2)o1)S(=O)(=O)c1ccccc1	101	/	.	.	104	.
O=C(NNC(=O)C1C2C=CC(C2)C1C(=O)O)c1cc(Cl)ccc1O (stereo not given)	.	.	.	/	.	.
CCn1c2ccccc2c2cc(NC(=O)CNCC3CCCO3)ccc21 (stereo not given)	.	.	.	69	.	.
CCOC(=O)c1c(C)oc2c1c(CN1CCN(C(=O)OCC)CC1)c(O)c1ccccc12	.	/	.	.	.	20
Cc1ccc(S(=O)(=O)Nc2nc3ccccc3nc2Nc2cccc(S(=O)(=O)N3CCCC3)c2)cc1	114.4	.	.	.	.	.
Cc1nc2ccccc2c2oc(C(=O)Nc3ccc(C(C)C)cc3)cc12	/	.	.	?	79	.
CCc1nc(N2CCN(C(=O)c3ccco3)CC2)c2c3c(sc2n1)CCCC3	/	.	.	.	.	.
Cc1nc2c(C)cccn2c1/C(O)=C1\C(=O)C(=O)N(CCN(C)C)C1c1ccco1 (stereo not given)	.	.	.	.	.	.
NC1=NC[C@H](CC2CCCCC2)N1CCc1cc(C(F)(F)F)cc(C(F)(F)F)c1	101.9	.	91.7	.	.	.
CC(C)N(c1ccccc1)c1ccc(NC(=O)CCl)cc1	.	.	?	80	.	.
O=C(C[C@H]1C[C@H](C(=O)N2CCCCC2)[C@@]2(CCc3ccccc3)c3[nH]c4cc(-c5ccco5)ccc4c3CCN2C1=O)NCc1cccc(C(F)(F)F)c1	/	58	/	/	/	/
CCN(c1ccccc1)S(=O)(=O)c1ccc(C(=O)N2CCN(c3ccccc3)CC2)cc1	.	.	/	/	.	.
CCN(CC)C(=O)c1[nH]cnc1C(=O)NCC(=O)OC(C)(C)C	.	.	.	.	.	.
O=C(CSc1nc2ccccc2c(=O)n1-c1ccccc1)N1CCc2ccccc2C1	.	/	.	.	100	.
COc1ccc(OC)c2sc(N(CCCN(C)C)C(=O)c3ccc(S(=O)(=O)N4CCc5ccccc5C4)cc3)nc12	101	/	.	60	100	?
CN(C)c1cc(C(F)(F)F)nc(-c2ccccn2)n1	.	/	.	.	.	.
CCOCCn1c(SC(C)C(C)=O)nc2c1c(=O)[nH]c(=O)n2C (stereo not given)	.	.	.	.	.	.
COc1cc2c(cc1OC)CN(C(=O)c1cc(COc3ccccc3SC)on1)CC2	/	.	/	/	/	/
Cn1nnnc1Sc1ncnc2scc(-c3ccc(F)cc3)c12	.	.	.	.	.	.
CC1(C)C2CCC1(C)C(OCC[N+](C)(C)CC(=O)OC1CCCCC1)C2 (stereo not given)	.	/	.	63	.	.
O=c1c(Cl)c(Cl)cnn1Cc1nnc(-c2ccccc2Br)o1	/	.	.	57	/	/
CN1CCN(C(=O)c2cnn3c(C(F)(F)F)cc(-c4cccs4)nc23)CC1	.	.	.	.	.	.
SMILES	CSC inhib	H9c2 TAG inh	Calb FLC	T cruzi repl	Beta apoptosis	A1 inh
CC(C)OC(=O)c1cn(-c2ccccc2)nc1-c1ccco1	.	.	.	56	.	.
O=C(N=Nc1c(O)[nH]c2ccccc12)c1cccc(S(=O)(=O)N2CCCCC2)c1	.	/	.	.	.	.
COC(=O)C=CC(=NNc1ccccc1)c1ccccc1	/	.	/	/	/	/
COc1ccc(NC(=O)c2cc3ccccc3cc2O)cc1	86.5	/	.	.	.	.
CN(C)C(=O)OCc1c(-c2ccccc2)ncc2ccccc12	.	/	/	/	.	.
CCCCNc1c(-c2ccc(OC)c(Sc3ccc(OC)cc3)c2)nc2ccccn12	101	.	.	.	/	.
O=C(CCN1C(=O)/C(=C\c2cccc(Br)c2)SC1=S)NCCCN1CCOCC1	/	/	.	.	.	.
Cc1ccc(-c2cc(C(=O)N3CCN(c4ccc(O)cc4)CC3)c3ccccc3n2)cc1	78.7	.	/	/	.	.
CC(=O)Oc1ccc(N(C(C)=O)S(=O)(=O)c2ccccc2)c2ccccc12	/	.	/	/	/	/
COc1ccc(CN2C(=O)C(CC(=O)NCc3cccs3)CC(C(=O)N3CCOCC3)=C2C)cc1 (stereo not given)	/	.	/	/	/	/
CC(Oc1ccccc1)C(=O)Nc1cc(Cl)ccc1-n1cncn1 (stereo not given)	.	.	.	.	.	.
COc1cc(/C=N/Nc2nc(C)nc3c2cnn3-c2ccccc2)ccc1O	/	57.2	.	.	/	/
COc1ccc(S(=O)(=O)N2CCC(NC(=O)c3cccnc3)CC2)cc1	/	/	.	.	.	.
COc1ccc(-n2nc(C(=O)NCC(=O)N3CCC(C(N)=O)CC3)c3ccccc3c2=O)cc1	.	/	.	.	.	.

Screening results: PubChem, several laboratories
